Assay results published in ChEMBL document CHEMBL2417409 (Eur J Med Chem, 2013).
pIC50, pKi: −log10 of the molar value.

Assays:
[1] = tested on: Radical scavenging activity; experiment: Antioxidant activity assessed as DPPH radical scavenging activity after 15 mins by spectrophotometry; assay type: functional
Method in brief: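 Sample (10 µL at 0.1, 1.0 or 10.0 mg/mL) mixed with 0.1 mM DPPH in methanol (150 µL), kept in the dark at room temperature on a shaker for 15 min. Absorbance read at 517 nm. Percentage scavenging = [(A0 − A1)/A0] × 100, with A0 and A1 the absorbance without and with sample.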

[2] = tested on: Radical scavenging activity; experiment: Antioxidant activity assessed as DPPH radical scavenging activity at 10 mg/ml after 15 mins by spectrophotometry; assay type: functional
Method in brief: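 Sample (10 µL at 0.1, 1.0 or 10.0 mg/mL) mixed with 0.1 mM DPPH in methanol (150 µL), kept in the dark at room temperature on a shaker for 15 min. Percentage scavenging = [(A0 − A1)/A0] × 100, with A0 and A1 the absorbance without and with sample.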

[3] = target: Sucrase-isomaltase, intestinal (Rattus norvegicus) (UniProt P23739); experiment: Inhibition of rat intestine sucrase using sucrose as substrate at 10 mg/ml incubated for 10 mins prior to substrate addition measured after 40 mins by glucose oxidase colorimetric method
Saccharomyces cerevisiae = experiment: Inhibition of yeast type 1 alpha-glucosidase using PNPG as substrate at 10 mg/ml incubated for 10 mins prior to substrate addition measured after 20 mins by spectrophotometry
[4] = tested on: Maltase-glucoamylase, intestinal (Rattus norvegicus); experiment: Inhibition of rat intestine maltase using maltose as substrate at 10 mg/ml incubated for 10 mins prior to substrate addition measured after 40 mins by glucose oxidase colorimetric method
[5] = target: T1, Sucrase-isomaltase, intestinal (Rattus norvegicus, UniProt P23739); experiment: Inhibition of rat intestine sucrase using sucrose as substrate incubated for 10 mins prior to substrate addition measured after 40 mins by glucose oxidase colorimetric method
Method in brief: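 Crude enzyme from centrifuged (12,000 g, 30 min) intestinal supernatant containing both maltase and sucrase. Test compound (1 mg/mL stock, DMSO) preincubated with enzyme at 37 C for 10 min. Substrate in 0.1 M phosphate buffer pH 6.9 (maltose 0.58 mM or sucrose 20 mM) added, then 40 min at 37 C. Quenched at 80 C for 15 min. Released glucose measured by glucose oxidase kit.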

[6] = target: T1, Sucrase-isomaltase, intestinal; experiment: Non-competitive inhibition of rat intestine sucrase using sucrose as substrate by Lineweaver-Burk plot analysis
Method in brief: (§1)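 Same maltase/sucrase reactions, with activity held at 0.45 (maltase) and 0.09 (sucrase) U/mg protein. Inhibitor 0 to 20.4 mM against substrate 1.0 to 20.0 mM. Vmax and Km obtained from Lineweaver–Burk intercepts and slopes. Ki (EI) from a secondary plot of slope versus inhibitor concentration; Ki′ (ESI) from a secondary plot of intercept versus inhibitor concentration.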

[7] = target: T1, Sucrase-isomaltase, intestinal; experiment: Competitive inhibition of rat intestine sucrase using sucrose as substrate by Lineweaver-Burk plot analysis; method in brief: as §1
[8] = Inhibition of yeast type 1 alpha-glucosidase using PNPG as substrate incubated for 10 mins prior to substrate addition measured after 20 mins by spectrophotometry; parameters: species or system Saccharomyces cerevisiae

T1 sequence (P23739 1-1013 limits assumed): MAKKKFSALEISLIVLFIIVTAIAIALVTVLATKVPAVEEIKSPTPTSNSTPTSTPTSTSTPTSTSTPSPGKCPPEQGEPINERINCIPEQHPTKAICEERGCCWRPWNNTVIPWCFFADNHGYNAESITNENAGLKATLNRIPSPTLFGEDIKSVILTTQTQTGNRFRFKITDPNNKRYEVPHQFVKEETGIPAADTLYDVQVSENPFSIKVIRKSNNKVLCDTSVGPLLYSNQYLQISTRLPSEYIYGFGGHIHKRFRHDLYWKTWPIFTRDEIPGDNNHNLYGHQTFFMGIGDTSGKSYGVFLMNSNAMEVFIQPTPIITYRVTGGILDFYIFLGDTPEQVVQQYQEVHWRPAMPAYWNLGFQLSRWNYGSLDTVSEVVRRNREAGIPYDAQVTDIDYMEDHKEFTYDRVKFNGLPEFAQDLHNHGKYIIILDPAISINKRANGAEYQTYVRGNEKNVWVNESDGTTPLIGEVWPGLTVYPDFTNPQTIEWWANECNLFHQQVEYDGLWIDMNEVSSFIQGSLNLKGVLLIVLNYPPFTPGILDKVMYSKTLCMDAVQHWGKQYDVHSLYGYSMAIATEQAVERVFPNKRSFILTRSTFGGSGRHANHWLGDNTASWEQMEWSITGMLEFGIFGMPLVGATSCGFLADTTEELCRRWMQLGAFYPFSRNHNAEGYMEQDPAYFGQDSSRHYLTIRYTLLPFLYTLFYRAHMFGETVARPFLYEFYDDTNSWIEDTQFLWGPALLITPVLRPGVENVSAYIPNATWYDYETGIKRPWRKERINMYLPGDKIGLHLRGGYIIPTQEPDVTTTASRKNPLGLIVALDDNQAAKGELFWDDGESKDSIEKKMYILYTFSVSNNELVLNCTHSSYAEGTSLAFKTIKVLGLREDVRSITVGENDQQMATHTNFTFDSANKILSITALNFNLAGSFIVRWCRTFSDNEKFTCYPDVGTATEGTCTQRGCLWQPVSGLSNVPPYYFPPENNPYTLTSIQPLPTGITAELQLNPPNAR
T1 sequence (P23739 1014-1841 limits assumed): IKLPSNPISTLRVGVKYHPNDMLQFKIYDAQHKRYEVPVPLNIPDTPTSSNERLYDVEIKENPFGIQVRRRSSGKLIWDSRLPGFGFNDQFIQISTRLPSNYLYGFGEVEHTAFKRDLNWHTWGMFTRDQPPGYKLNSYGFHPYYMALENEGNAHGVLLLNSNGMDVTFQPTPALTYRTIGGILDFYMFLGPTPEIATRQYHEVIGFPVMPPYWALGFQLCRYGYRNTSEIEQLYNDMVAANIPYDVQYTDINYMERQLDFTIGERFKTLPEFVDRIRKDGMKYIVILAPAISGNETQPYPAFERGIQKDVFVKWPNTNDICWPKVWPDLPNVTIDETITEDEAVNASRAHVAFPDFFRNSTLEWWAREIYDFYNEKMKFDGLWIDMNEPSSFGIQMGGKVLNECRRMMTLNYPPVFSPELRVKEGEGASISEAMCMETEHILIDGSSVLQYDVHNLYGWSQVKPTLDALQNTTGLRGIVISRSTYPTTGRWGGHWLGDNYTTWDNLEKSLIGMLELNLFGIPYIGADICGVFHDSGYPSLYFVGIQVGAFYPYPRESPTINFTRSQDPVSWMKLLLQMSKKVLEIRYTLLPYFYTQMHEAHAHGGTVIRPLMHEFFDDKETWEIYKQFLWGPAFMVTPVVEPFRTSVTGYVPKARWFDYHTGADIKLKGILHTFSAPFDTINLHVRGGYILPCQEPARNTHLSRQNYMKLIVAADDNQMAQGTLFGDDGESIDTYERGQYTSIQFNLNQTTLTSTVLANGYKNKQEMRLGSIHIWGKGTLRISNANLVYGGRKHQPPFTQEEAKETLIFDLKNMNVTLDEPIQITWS
Chain of Sucrase-isomaltase, intestinal (Rattus norvegicus) (P23739 1-1013 limits assumed): as the sequence (P23739 1-1013 limits assumed) above
Chain of Sucrase-isomaltase, intestinal (Rattus norvegicus) (P23739 1014-1841 limits assumed): as the sequence (P23739 1014-1841 limits assumed) above

Structure (SMILES) | inhibition [3] [%] | inhibition (Saccharomyces cerevisiae) [%] | pIC50 [5] | inhibition [2] [%] | also measured
COc1ccc(O)c(C(C)(C)C)c1.COc1ccc(O)cc1C(C)(C)C [BUTYLATED HYDROXYANISOLE] | – | – | – | – | pIC50 [1]: 7.00
COc1ccccc1/C=C/C(=O)O[C@@H]1C[C@@H](O)[C@H](O)[C@@H](O)[C@H]1O | < 30 | – | – | – | –
COc1ccc(/C=C/C(=O)O[C@@H]2C[C@@H](O)[C@H](O)[C@@H](O)[C@H]2O)cc1OC | < 30 | – | – | – | –
O=C(O)/C=C/c1ccc(O)c(O)c1 [CAFFEIC ACID] | – | < 30 | 4.06 | – | pIC50 [1]: 3.82
COc1ccccc1/C=C/C(=O)O[C@H]1C[C@@H](O)[C@H](O)[C@@H](O)[C@H]1O | < 30 | – | – | – | –
COc1ccc(/C=C/C(=O)O[C@H]2C[C@@H](O)[C@H](O)[C@@H](O)[C@H]2O)cc1OC | < 30 | – | – | – | –
COc1cc(/C=C/C(=O)O[C@@H]2C[C@@H](O)[C@H](O)[C@@H](O)[C@H]2O)cc(OC)c1OC | < 30 | < 30 | – | < 50 | inhibition [4]: < 30%
O=C(/C=C/c1ccc(O)c(O)c1)O[C@@H]1C[C@@H](O)[C@H](O)[C@@H](O)[C@H]1O | – | < 30 | 4.36 | – | pKi [6]: 4.32; pKi [7]: 4.65; pIC50 [1]: 3.96
O=C(/C=C/c1ccc(O)c(O)c1)O[C@H]1C[C@@H](O)[C@H](O)[C@@H](O)[C@H]1O | – | < 30 | 3.02 | < 50 | –
C[C@H]1O[C@H](O[C@H]2[C@H](O)[C@@H](O)[C@@H](O[C@H]3[C@H](O)[C@@H](O)C(O)O[C@@H]3CO)O[C@@H]2CO)[C@H](O)[C@@H](O)[C@@H]1N[C@H]1C=C(CO)[C@@H](O)[C@H](O)[C@H]1O (stereo partly drawn) [ACARBOSE] | – | – | – | – | pIC50 [8]: 3.39

The next lines start with results.

inhibition [3] [%] | inhibition (Saccharomyces cerevisiae) [%] | pIC50 [5] | Structure (SMILES) | inhibition [2] [%] | also measured
< 30 | < 30 | – | COc1ccc(/C=C/C(=O)O[C@@H]2C[C@@H](O)[C@H](O)[C@@H](O)[C@H]2O)cc1 | < 50 | inhibition [4]: < 30%
– | < 30 | 3.09 | COc1ccc(/C=C/C(=O)O[C@H]2C[C@@H](O)[C@H](O)[C@@H](O)[C@H]2O)cc1O | < 50 | –
< 30 | – | – | COc1cccc(/C=C/C(=O)O[C@H]2C[C@@H](O)[C@H](O)[C@@H](O)[C@H]2O)c1 | – | –
< 30 | – | – | COc1cccc(/C=C/C(=O)O[C@@H]2C[C@@H](O)[C@H](O)[C@@H](O)[C@H]2O)c1 | – | –
– | < 30 | 4.17 | COc1cc(/C=C/C(=O)O[C@@H]2C[C@@H](O)[C@H](O)[C@@H](O)[C@H]2O)ccc1O | < 50 | –
– | < 30 | 3.77 | COc1cc(/C=C/C(=O)O[C@H]2C[C@@H](O)[C@H](O)[C@@H](O)[C@H]2O)ccc1O | < 50 | –
< 30 | < 30 | – | COc1ccc(/C=C/C(=O)O[C@H]2C[C@@H](O)[C@H](O)[C@@H](O)[C@H]2O)cc1 | < 50 | inhibition [4]: < 30%
– | < 30 | 4.28 | COc1ccc(/C=C/C(=O)O[C@@H]2C[C@@H](O)[C@H](O)[C@@H](O)[C@H]2O)cc1O | < 50 | –
